A short description of series [1]: Drug level in brain of transgenic J20 mouse overexpressing human APP at 25 mg/kg, po administered via gavage for 3 consecutive days and measured after 4 hrs post last dose on day 3 by HPLC-MS/MS analysis. It is filed as ADME, organism-based. The settings on record: time 3 day, read-out: Ct. A digest of the protocol:
(§1)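 Female J20 mice, 5–6 months old, given 25, 50 or 100 mg/kg orally (5% NMP/95% PEG300) daily for 3 days, n=5/dose. Plasma and brain taken 4 h after the final dose and analysed by LC-MS/MS. LLOQ was 1 ng/mL in plasma and 5 ng/g in brain.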

Series [2] has as its target Cytochrome P450 2C9 (Homo sapiens, UniProt P11712). Description: Inhibition of recombinant CYP2C9 (unknown origin) by fluorescence-based assay. The format is ADME. A digest of the protocol:
(§2)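 Recombinant CYP isoforms (five tested) screened for inhibition in fluorescence-based assays; IC50 in μM.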

Series [3] in a line: Metabolic stability in rat liver microsomes assessed as parent compound remaining at 1 uM incubated for 30 mins. The format is ADME, Microsome. To be noted: 0.5 h. A digest of the protocol: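 Test compound at 1 μM incubated 30 min with human, rat or mouse liver microsomes (1 mg/mL); parent remaining expressed as %.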
(Liver microsomes are vesicles of endoplasmic reticulum, rich in cytochrome P450 enzymes.)

Series [4] in a line: Half life in CD-1 mouse at 5 mg/kg, po administered as single dose measured up to 24 hrs. The format is ADME, organism-based. To be noted: in vivo. A digest of the protocol: (§3)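 Male CD-1 mice, 6–8 weeks old, single dose by tail vein (1 mg/kg, 3% NMP/45% PEG300/12% ethanol/40% water) or oral gavage (5 mg/kg, 5% NMP/95% PEG300). Retro-orbital plasma sampled 0.083 (iv only) to 24 h, n=3/timepoint, and analysed by HPLC/MS/MS. Non-compartmental analysis. Half-life taken from the terminal phase using ≥3 non-zero points after Tmax.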

Series [5] has as its target Gamma-secretase (Homo sapiens) (UniProt Q96BI3+Q9NZ42+Q8WW43+P49768+Q92542+P49810). Description: Modulation of gamma secretase in human SH-SY5Y cells overexpressing wild type APP751 assessed as effect on total amyloid beta level by meso scale discovery. The format is cell-based. A digest of the protocol:
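SHSY5Y cells stably overexpressing wild-type human APP751 treated with the compound over a concentration range. Aβ38, Aβ40, Aβ42 and total Aβ in the medium measured by MSD triplex immunoassay (4G8 detection, 2 h at room temperature). Concentrations back-fitted from standard curves.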

Series [6] is described as follows: In vivo modulation of gamma secretase in transgenic J20 mouse overexpressing human APP assessed as reduction in plasma amyloid beta40 level at 25 mg/kg, po administered via gavage for 3 consecutive days and measured after 4 hrs post last dose on day 3 by meso scale discovery relative to control. More on the design: scale not given: the % may be the effect or the level left. The settings on record: time 3 day. The format is functional. A digest of the protocol: (§4)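 Female J20 mice, 5–6 months old (n=5/dose), dosed orally at 25, 50 or 100 mg/kg or with vehicle (5% NMP/95% PEG300) for 3 consecutive days. Plasma was taken 4 h after the final dose. Aβ38/40/42 measured by Meso Scale multiplex immunoassay, with % reduction relative to vehicle. Mean ± SEM, ANOVA.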

A short description of series [7]: AUC infinity in CD-1 mouse at 5 mg/kg, po administered as single dose measured up to 24 hrs. It is filed as ADME, organism-based. Also on record: route oral, dose 5 mg/kg, time <=24. To be noted: in vivo. A digest of the protocol: as §3
The target of series [8] is Cytochrome P450 2D6 (Homo sapiens, UniProt P10635). As to the kind of experiment: Inhibition of recombinant CYP2D6 (unknown origin) by fluorescence-based assay. It is filed as ADME. A digest of the protocol:
as §2

The target in series [9] is Gamma-secretase. Description: Modulation of gamma secretase in human SH-SY5Y cells overexpressing wild type APP751 assessed as effect on amyloid beta40 level by meso scale discovery. It is filed as cell-based.
The nature of series [10]: In vivo modulation of gamma secretase in transgenic J20 mouse overexpressing human APP assessed as reduction in plasma amyloid beta42 level at 25 mg/kg, po administered via gavage for 3 consecutive days and measured after 4 hrs post last dose on day 3 by meso scale discovery relative to control. The format is functional. Also on record: scale not given: the % may be the effect or the level left. The settings on record: time 3 day. A digest of the protocol: as §4

Series [11] has as its target Gamma-secretase. As to the kind of experiment: Modulation of gamma secretase in human SH-SY5Y cells overexpressing wild type APP751 assessed as inhibition of amyloid beta (35 to 42 residues) formation incubated for overnight by ELISA. It is filed as cell-based. A digest of the protocol:
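SHSY5Y-APP751 cells plated at 75K/well and incubated overnight at 37 °C, then treated 24 h over 10 concentrations ([…]–10 μM, 1:3.16 steps, in duplicate). Medium Aβ42 measured by sandwich ELISA (Aβ35–42 capture, AP-conjugated Aβ1–12 detection, CDP-Star luminescence) against an Aβ42 standard curve.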
A general note: ELISA stands for enzyme-linked immunosorbent assay.

A short description of series [12]: Tmax in CD-1 mouse at 5 mg/kg, po administered as single dose measured up to 24 hrs. The settings on record: in vivo. It is filed as ADME, organism-based. A digest of the protocol:
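Male CD-1 mice, 6–8 weeks old, single oral gavage dose in 5% NMP/95% PEG300. Plasma (K3EDTA, retro-orbital, under isoflurane) taken at 0.25, 0.5, 1, 2, 4, 8 and 24 h, n=3/timepoint, analysed by HPLC/MS/MS. Non-compartmental extravascular analysis (Model 200); Tmax taken directly from the data.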

A short description of series [13]: In vivo modulation of gamma secretase in transgenic J20 mouse overexpressing human APP assessed as reduction in plasma amyloid beta38 level at 50 mg/kg, po administered via gavage for 3 consecutive days and measured after 4 hrs post last dose on day 3 by meso scale discovery relative to control. Also on record: scale not given: the % may be the effect or the level left. The settings on record: time 3 day. The format is functional. A digest of the protocol:
as §4

The nature of series [14]: Ratio of drug concentration in CD-1 mouse brain to plasma at 0.4 mg/kg, iv measured after 1 hr. It is filed as ADME, organism-based.
Series [15] can be described thus: In vivo modulation of gamma secretase in transgenic J20 mouse overexpressing human APP assessed as reduction in plasma amyloid beta38 level at 25 mg/kg, po administered via gavage for 3 consecutive days and measured after 4 hrs post last dose on day 3 by meso scale discovery relative to control. It is filed as functional. Also on record: scale not given: the % may be the effect or the level left. To be noted: time 3 day. A digest of the protocol: as §4

The nature of series [16]: In vivo modulation of gamma secretase in transgenic J20 mouse overexpressing human APP assessed as reduction in plasma amyloid beta38 level at 100 mg/kg, po administered via gavage for 3 consecutive days and measured after 4 hrs post last dose on day 3 by meso scale discovery relative to control. The format is functional. Also on record: scale not given: the % may be the effect or the level left. The settings on record: time 3 day. A digest of the protocol:
as §4

Series [17] is described as follows: Drug level in plasma of transgenic J20 mouse overexpressing human APP at 50 mg/kg, po administered via gavage for 3 consecutive days and measured after 4 hrs post last dose on day 3 by HPLC-MS/MS analysis. It is filed as ADME, organism-based. To be noted: time 3 day. A digest of the protocol:
as §1

Series [18] addresses Gamma-secretase. Description: Modulation of gamma secretase in human SH-SY5Y cells overexpressing wild type APP751 assessed as effect on amyloid beta38 level by meso scale discovery. It is filed as cell-based.
A short description of series [19]: Ratio of drug level in brain to plasma of transgenic J20 mouse overexpressing human APP at 100 mg/kg, po administered via gavage for 3 consecutive days and measured after 4 hrs post last dose on day 3 by HPLC-MS/MS analysis. The format is ADME, organism-based. The settings on record: 72 h, time 3 day. A digest of the protocol: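 Female J20 mice, 5–6 months old (n=5/dose), dosed by oral gavage once daily for 3 days in 5% NMP/95% PEG300 vehicle. Sacrificed 4 h after the day-3 dose. Plasma and brain drug levels measured by LC-MS/MS (LLOQ 1 ng/mL plasma, 5 ng/g brain). Ratio = brain level/plasma level.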

In series [20] the target is Cytochrome P450 2C19 (Homo sapiens, UniProt P33261). As to the kind of experiment: Inhibition of recombinant CYP2C19 (unknown origin) by fluorescence-based assay. It is filed as ADME. A digest of the protocol: as §2
Cytochrome P450 2C19, sequence (P33261 whole entry): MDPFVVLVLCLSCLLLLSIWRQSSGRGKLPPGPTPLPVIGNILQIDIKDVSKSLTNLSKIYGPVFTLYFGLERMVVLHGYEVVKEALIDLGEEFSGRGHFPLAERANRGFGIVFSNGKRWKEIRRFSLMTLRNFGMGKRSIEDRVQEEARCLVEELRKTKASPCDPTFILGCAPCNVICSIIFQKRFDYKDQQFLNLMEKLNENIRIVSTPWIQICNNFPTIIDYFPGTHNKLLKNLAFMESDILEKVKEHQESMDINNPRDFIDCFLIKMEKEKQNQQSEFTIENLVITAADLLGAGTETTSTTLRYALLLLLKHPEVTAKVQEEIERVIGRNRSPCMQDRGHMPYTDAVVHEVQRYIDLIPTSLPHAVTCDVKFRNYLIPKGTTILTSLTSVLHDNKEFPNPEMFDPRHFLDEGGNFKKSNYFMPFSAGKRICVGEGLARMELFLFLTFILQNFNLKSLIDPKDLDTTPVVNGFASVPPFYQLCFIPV
Series [21] is described as follows: Cmax in CD-1 mouse at 1 mg/kg, iv administered as single dose measured up to 24 hrs. The format is ADME, organism-based. More on the design: route intravenous, dose 1 mg/kg, time <=24. The settings on record: in vivo. A digest of the protocol:
as §3

The source of these data is ChEMBL document CHEMBL4699542, “Design and synthesis of novel methoxypyridine-derived gamma-secretase modulators” (Bioorg Med Chem, 2020).

Calls of active or inactive are those of the source. No cut-off for these calls is given here. A value given as a limit tells only on which side of the number the result lay.

The term IC50 denotes the concentration needed to halve the response being measured. A word on the AUC: it is concentration integrated over time. As a reminder, the Tmax is the time from dosing to the highest level. By EC50 is commonly meant the concentration needed to bring the measured effect to its halfway point. As usually defined, the Cmax is the highest concentration seen after dosing.

Cytochrome P450 2C9, sequence (P11712 whole entry, canonical isoform): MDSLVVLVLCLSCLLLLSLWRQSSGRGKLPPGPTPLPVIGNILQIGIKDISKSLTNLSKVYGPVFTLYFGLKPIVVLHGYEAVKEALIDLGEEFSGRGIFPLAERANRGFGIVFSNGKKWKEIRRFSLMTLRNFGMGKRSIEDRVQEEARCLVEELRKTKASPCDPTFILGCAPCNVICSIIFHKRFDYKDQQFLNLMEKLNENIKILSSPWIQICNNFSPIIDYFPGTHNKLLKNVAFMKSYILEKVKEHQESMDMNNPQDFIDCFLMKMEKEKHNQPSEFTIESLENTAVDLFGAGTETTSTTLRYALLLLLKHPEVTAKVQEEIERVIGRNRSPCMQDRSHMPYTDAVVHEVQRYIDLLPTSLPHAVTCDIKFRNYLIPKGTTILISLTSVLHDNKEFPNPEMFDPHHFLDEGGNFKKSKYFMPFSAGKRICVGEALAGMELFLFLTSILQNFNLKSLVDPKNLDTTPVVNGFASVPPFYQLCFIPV
Cytochrome P450 2D6, sequence (P10635 whole entry): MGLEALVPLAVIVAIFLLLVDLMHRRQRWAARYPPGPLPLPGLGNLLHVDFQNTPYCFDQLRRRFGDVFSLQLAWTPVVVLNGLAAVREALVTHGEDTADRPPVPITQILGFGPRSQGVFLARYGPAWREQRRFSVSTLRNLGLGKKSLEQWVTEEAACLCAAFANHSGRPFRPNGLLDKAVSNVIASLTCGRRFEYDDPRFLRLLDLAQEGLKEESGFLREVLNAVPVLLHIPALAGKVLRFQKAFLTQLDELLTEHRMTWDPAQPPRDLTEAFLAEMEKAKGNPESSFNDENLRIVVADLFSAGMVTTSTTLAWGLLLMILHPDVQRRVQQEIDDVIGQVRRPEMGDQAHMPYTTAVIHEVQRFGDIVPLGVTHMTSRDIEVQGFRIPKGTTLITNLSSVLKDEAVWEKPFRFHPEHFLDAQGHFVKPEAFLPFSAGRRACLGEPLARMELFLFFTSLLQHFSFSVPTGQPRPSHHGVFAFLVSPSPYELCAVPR

Take `CCn1nc2c(c1Nc1nc(-c3ccc(-n4cnc(C)c4)c(OC)n3)cs1)CCC2`: the concentration at 72 h in [1] worked out at 31 ng/g; in series [17], 223 ng/mL. Moreover, the IC50 in series [2] is over 100000 nM; in series [8] it was over 100000 nM; in series [9], 209 nM; in [11] it was 33 nM; in series [20], over 100000 nM. The Stabilty in series [3] is on record as 67%. The same molecule registered a t1/2 in series [4] of 5.3 h. Besides, in series [5], the outcome was inactive. Also, the Activity in series [6] was found to be 19%; in [10], 29%; in series [13], 27%; in series [15], 19%; in [16] it was 50%. Further, the AUC in [7] is 1257 ng·h/mL. Further, the Tmax in series [12] was 0.25 h. For the same molecule, the results for the BPR in series [14] and in series [19] were 0.37 and 0.46, respectively. For the same molecule, in series [18], the concentration giving a half-maximal response (EC50) was 202 nM. This molecule also gave a maximum concentration (Cmax) in [21] of 549 ng/mL.
As to `COc1nc(-c2csc(Nc3c4c(nn3CCF)CCCC4)n2)ccc1-n1cnc(C)c1`, the concentration at 72 h is 39 ng/g in series [1] and 639 ng/mL in series [17]. Further, the IC50 in series [2] was 6800 nM; in series [8], over 100000 nM; in series [9], 100 nM; in [11] it was 47 nM; in series [20], 4600 nM. In addition, the Stabilty in [3] is given as 100%. For the same molecule, the t1/2 in series [4] is 2.6 h. Moreover, the result in [5] was inactive. Further, the Activity in series [6] was determined as 11%; in [10], 18%; in series [13], 33%; in series [15], 18%; in series [16], 45%. The molecule further showed an AUC in series [7] of 669 ng·h/mL. Moreover, in series [12], the Tmax was 1 h. The BPR is 0.81 in series [14] and 0.57 in series [19]. In addition, the EC50 in [18] is 187 nM. This molecule also came in with a Cmax in [21] of 309 ng/mL.
